Results on 19 compounds are retold here after BindingDB's records for doi:10.1016/j.bmc.2012.11.002 (China Pharmaceutical University, 2012).

Structures are written as SMILES.

Usually IC50 stands for the concentration needed to halve the response being measured. Lower therefore signals inhibition by little substance.

In this test the target is Tissue factor (Homo sapiens, UniProt P13726). Kind of test: Inhibition of tissue factor procoagulant activity in LPS-stimulated human THP1 cells preincubated for 1 hr before LPS addition measured after 5 hrs. The method in brief: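 THP-1 cells grown in RPMI-1640 with 10% heat-inactivated FCS, 37 °C, 5% CO2. Cells at 1 × 10⁶/mL pretreated 1 h with compound or 0.1% DMSO vehicle, then given 500 ng/mL LPS for 5 h. Cells were pelleted, resuspended, frozen/thawed three times, and the lysate incubated with prothrombin complex plus CaCl₂ (pH 7.3) 15 min at 37 °C. Factor Xa chromogenic substrate (0.5 mM) with EDTA was added and A405 read.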
Sequence of Tissue factor (P13726 whole entry): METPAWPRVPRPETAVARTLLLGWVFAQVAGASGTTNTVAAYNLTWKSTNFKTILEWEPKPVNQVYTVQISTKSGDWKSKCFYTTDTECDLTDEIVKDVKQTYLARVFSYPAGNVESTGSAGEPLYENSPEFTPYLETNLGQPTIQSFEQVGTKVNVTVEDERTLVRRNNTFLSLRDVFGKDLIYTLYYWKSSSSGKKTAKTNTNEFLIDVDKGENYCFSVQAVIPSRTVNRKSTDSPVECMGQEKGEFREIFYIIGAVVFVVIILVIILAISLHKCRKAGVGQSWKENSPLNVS
The compound `COc1cc2c(cc1OC)[C@H]1Cc3ccc(OC)c(O[C@@H]4O[C@H](CO)[C@@H](O)[C@H](O)[C@H]4O)c3CN1CC2` displayed an IC50 of 13 nM.
With `COc1cc2c(cc1OC)[C@@H]1Cc3ccc(OC)c(O[C@@H]4O[C@H](CO)[C@@H](O)[C@H](O)[C@H]4O)c3CN1CC2` the figure was 17 nM.
With `COc1ccc2c(c1O[C@@H]1O[C@H](CO)[C@@H](O)[C@H](O)[C@H]1O)CN1CCc3cc4c(cc3[C@H]1C2)OCO4` the figure was 8.8 nM.
With `COc1ccc2c(c1O[C@@H]1O[C@H](CO)[C@@H](O)[C@H](O)[C@H]1O)CN1CCc3cc4c(cc3[C@@H]1C2)OCO4` the figure was 39 nM.
As to `COc1cc(/C=C/C(=O)Oc2c(OC)ccc3c2CN2CCc4cc5c(cc4C2C3)OCO5)ccc1OC(C)=O` (centres undefined), the IC50 stood at 202 nM.
Turning to `COc1ccc2c(c1OC(=O)/C=C/c1ccccc1)CN1CCc3cc4c(cc3C1C2)OCO4` (centres undefined), half-maximal inhibition (IC50) was put at 3.8 nM.
As for `COc1ccc2c(c1OC(=O)c1ccccc1OC(C)=O)CN1CCc3cc4c(cc3C1C2)OCO4` (centres undefined), the midpoint of inhibition, the IC50, lay at 555 nM.
For `COc1ccc2c(c1OC(=O)c1ccccc1)CN1CCc3cc4c(cc3C1C2)OCO4` (centres undefined) the value was 377 nM; for `CCCCCC(=O)Oc1c(OC)ccc2c1CN1CCc3cc4c(cc3C1C2)OCO4` (centres undefined), 1500 nM; for `CCC(=O)Oc1c(OC)ccc2c1CN1CCc3cc4c(cc3C1C2)OCO4` (centres undefined), 119 nM.
As to `COc1ccc2c(c1OC(C)=O)CN1CCc3cc4c(cc3C1C2)OCO4` (centres undefined), half-maximal inhibition (IC50) required 63 nM.
Regarding `COc1ccc2c(c1O)CN1CCc3cc4c(cc3[C@@H]1C2)OCO4`, the IC50 was 36 nM.
With `COc1ccc2c(c1OC)CN1CCc3cc(O)c(O)cc3C1C2` (centres undefined) the figure was 969 nM; with `COc1cc2c(cc1OC)C1Cc3ccc(OC)c(O)c3CN1CC2` (centres undefined), 187 nM; with `COc1cc2c(cc1OC)C1Cc3ccc(OC)c(OC)c3CN1CC2` (centres undefined) [2,3,9,10-Tetramethoxy-5,8,13,13a-tetrahydro-6H-isoquino[3,2-a]isoquinoline], 15 nM.
Turning to `COc1ccc2c(c1OC)CN1CCc3cc4c(cc3C1C2)OCO4` (centres undefined) [9,10-dimethoxy-5,8,13,13a-tetrahydro-6H-[1,3]dioxolo[4,5-g]isoquino[3,2-a]isoquinoline], the IC50 was 8.4 nM.
Consider `COc1cc2c(cc1OC)[C@@H]1Cc3ccc(O)c(OC)c3CN1CC2` [(-)-Corydalmine], for which half-maximal inhibition (IC50) was put at 152 nM.
`COc1cc2c(cc1OC)[C@@H]1Cc3ccc(OC)c(OC)c3CN1CC2` [(-)-Tetrahydropalmatine] came in with an IC50 of 23 nM.
The compound `COc1ccc2c(c1O)CN1CCc3cc4c(cc3[C@H]1C2)OCO4` [R-(+)-Tetrahydroberberrubine] displayed an IC50 of 6.8 nM.
